High-throughput results: PubChem BioAssay, several laboratories
CHOP inhibitor – inhibitors of CHOP promoter induction, primary screen, cell-based, unfolded protein response, luciferase reporter; CHO-K1 CHOP-promoter luciferase, tunicamycin-induced, 15-18 h; inhibition, % at 10 µM; 220,000 compounds, 3.8% hits;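 active means compounds that reduced the stress-induced luciferase reporter signal by more than about 70% of percent inhibition, limit read from the data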;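 further: 0% = tunicamycin plus vehicle and 100% = wells without tunicamycin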
UPR CHOP act – activators of apoptotic CHOP UPR arm, primary screen, cell-based, CHO-CHOP luciferase reporter, luminescence, uHTS; UPR activation; percent of tunicamycin response over DMSO baseline; activation, % at 10 µM; 330,000 compounds, 0.34% hits;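 active means at 10 µM dose, activation of 40% or more, normalized to positive control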;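 further: 100% = tunicamycin at 10 µg/mL and 0% = DMSO alone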
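Dosing – one dose, 10 µM in 0.5% DMSO · System – CHO-CHOP cells, stable luciferase reporter of PERK-eIF2a-CHOP signalling · Input – 500 cells/well · Control set – tunicamycin 10 µg/mL final as positive, DMSO-only wells as negative · Timing – 6 h compound treatment, 37 °C · Measure – % activation vs tunicamycin · Technique – luminescence read with Steady-Glo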
Lmaj promast – Leishmania major promastigote growth inhibition, primary screen. inhibition, % at 10 µM. 200,000 compounds, 9% hits. AID 1063, 2008. Leishmania major promastigotes, resazurin fluorescence viability; in the data active means inhibition above about 50%;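 further: promastigotes grown with compound for 44 hours at 28 °C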
UPR XBP1 act – activators of adaptive XBP1 UPR arm, primary screen, cell-based, CHO-XBP1 luciferase reporter, luminescence, uHTS; IRE1-XBP1 UPR activation; percent of tunicamycin response, DMSO as zero; activation, % at 20 µM; 330,000 compounds, 0.33% hits; AID 463104, 2010;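 active means versus positive control, 20 µM dose yields 30% or more activation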;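 further: 100% = tunicamycin at 10 µg/mL and 0% = DMSO only wells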
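Material – CHO cell line with stable XBP1 luciferase reporter · Buffer or medium – F12 plus 10% FBS · Compound – single point, 20 µM final compound, 1% DMSO · Schedule – 16-18 h cell attachment at 37 °C, then 6 h compound exposure · Signal – Steady-Glo luminescence read · Benchmarks – high control tunicamycin 10 µg/mL final, low control DMSO vehicle only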
Dynein cargo inh – inhibitors of GR-EGFP nuclear translocation, primary screen, dynein cargo transport inhibitor project, imaging, high-content, 3617.4 mouse cells; z-score, hits read low; 220,000 compounds, 0.47% hits; test concentration mostly 20 µM; stimulated with dexamethasone, 1 µM; hits give low values;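 active means plate z-score of nuclear minus cytoplasmic receptor signal below a set negative limit, without overly bright fluorescence or cell loss, cut at about -3.5 in these data, passing the limit was not always enough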;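 further: z-score of nuclear minus cytoplasmic ring GR-EGFP intensity difference per well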
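medium = tetracycline-free induction medium containing charcoal-stripped FBS | probe or stimulus = dexamethasone, 1.0 µM final | timing = 48 h induction, then 1 h compound, then 30 min agonist, 37 °C | detection = automated 10x imaging of fixed Hoechst-stained cells | read-out basis = nuclear versus cytoplasmic GR-EGFP signal, averaged per well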
T cruzi repl – inhibitors of intracellular T. cruzi growth, primary screen, luminescence, NIH3T3 host cells; inhibition, % (test concentration not listed); 300,000 compounds, 1.4% hits; T. cruzi beta-gal in NIH3T3, 90 h;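 active means mean inhibition across valid replicates above about 55%, limit read from the data; inconclusive means mean below that limit but half or more replicates reach it; inactive means mean below it, under half of replicates reach it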;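 further: signal also drops with host cell toxicity which is not excluded here; 0% = plate median of DMSO wells and 100% = zero luminescence signal; higher percent means less beta-gal luminescence so fewer parasites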
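Test system: β-gal T. cruzi (Tulahuen C4) inside NIH/3T3 cells / Quantity: 5,000 cells/well / Measured by: luminescence from GalScreen with 0.05% NP40, read after 60 min / Medium: DMEM plus 2% FBS / Measure: parasite load inhibition, % / Reagent: Tulahuen C4 trypomastigotes, 5000/well / Schedule: co-culture of at least 90 h after 3 h attachment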
Dynein inh conf – dynein cargo transport inhibitors, GR-EGFP translocation, confirmation, imaging, high-content imaging, GR-EGFP cells; shares compounds with Dynein cargo inh; 3617.4 GR-EGFP nuclear translocation imaging, dexamethasone-induced; calls only at 20 µM; 1,000 compounds, 69% hits;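 active means inhibition of receptor movement into the nucleus at or above a set limit in both runs, with normal cell brightness and cell count; inconclusive means limit reached in only one run, brightness and count normal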;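 further: dexamethasone at 1 µM final in well for 30 min; nuclear minus cytoplasmic GR-EGFP mean intensity difference in channel 2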
CHOP inh conf – retest of CHOP induction inhibitors, confirmation, cell-based; shares compounds with CHOP inhibitor; CHO-CHOP promoter luciferase reporter, tunicamycin-induced, luminescence; inhibition, % at 10 µM; 2,100 compounds, 45% hits;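 active means mean of three repeat readings of reporter signal inhibition above a set limit, cut at about 70% in these data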;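 further: 0% = tunicamycin plus vehicle and 100% = wells lacking tunicamycin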
* hit, by the source's call; i = inactive; u = inconclusive; x = not tested or not shown; + = active, no number. Many of the other results were omitted from the sample, so hits are more common in it than they were.

SMILES | CHOP inhibitor | UPR CHOP act | Lmaj promast | UPR XBP1 act | Dynein cargo inh | T cruzi repl | Dynein inh conf | others
C=CCc1cc(C=O)cc(OC)c1OCc1ccc(Cl)cc1 | -9 | 0 | 19 | -3 | 0.55 | 16 | x
COc1ccc(S(=O)(=O)NCc2cccnc2)cc1NC(=O)c1ccc(Cl)cc1 | x | 0 | x | -1 | x | -4 | x
CCCCC1=CC2=C(c3ccco3)C(=O)C(C)(OC(=O)c3ccc(OC)cc3)C(=O)C2=CN1Cc1ccco1 (stereo unspecified) | 102* | 1 | x | -1 | 1.2 | 13 | x | CHOP inh conf=37
COC(=O)c1cc(C(=O)Nc2ccc(C)cn2)cc([N+](=O)[O-])c1 | -1 | 0 | -5 | 0 | -0.096 | 0 | x
Nc1[nH]n(-c2ccccc2)c(=O)c1N=Nc1ccc2c(c1)OCO2 | -13 | 3 | x | -2 | 0.7 | 12 | x
Cc1ccc(C(=O)OCn2ncc(Cl)c(Cl)c2=O)cc1 | 107* | -11 | 101* | -7 | -3.8* | 50 | +
COc1ccc(Cn2cc3c(-c4ccc(F)cc4)nnc-3c3cc(OC)c(OC)cc32)cc1 | 42 | 14 | 17 | 10 | -0.82 | x | x
COc1ccc(C(=O)NCCOc2ccccc2Cl)c(OC)c1OC | x | 7 | x | 1 | x | -5 | x
CC[n+]1c(/C=C2\Sc3ccccc3N2C)ccc2cccc(C)c21 | 104* | x | 100* | x | -8.5* | 63* | + | CHOP inh conf=110*
O=C(COC(=O)c1ccccc1O)Nc1cccnc1Cl | 19 | 2 | 46 | -2 | -0.097 | -9 | x
CC(C)Oc1ccc(CNC(=S)Nc2ccccc2)cc1Cl | x | 0 | x | 1 | x | -8 | x
CCCN(CCC)S(=O)(=O)c1ccc(Cl)c([N+](=O)[O-])c1 | -14 | 1 | 39 | -1 | -3.5* | -9 | u
Clc1ccc(-c2n[nH]c3c2CCC3)cc1Cl | 98* | 3 | 6 | 1 | -0.94 | -1 | x | CHOP inh conf=63
CCOc1c(Cl)cc(/C=C/C(=O)N(CC)CC(=O)NCc2cccs2)cc1OC | x | 0 | x | -3 | x | 4 | x
COc1cc(NC(=O)CN2C(=O)c3ccccc3S2(=O)=O)cc(OC)c1 | x | 0 | x | -3 | x | x | x
COc1ccc(OC)c(CCNC(=O)Cn2sc3nc(C)cc(C)c3c2=O)c1 | 98* | 6 | 21 | -4 | -4.1* | 46 | + | CHOP inh conf=-2
CC(C)(CNC(=O)c1ccccc1NS(C)(=O)=O)N1CCCCC1 | x | 2 | x | -3 | x | -9 | x
Cc1ccc(S(=O)(=O)N(CC(=O)Nc2ccccc2C(=O)O)c2ccccc2)cc1 | -4 | 0 | -5 | -3 | -0.5 | -8 | x
Cc1cccc(Oc2ccccc2NC(=O)c2cnccn2)c1 | 99* | -3 | 3 | -1 | -0.16 | -1 | x | CHOP inh conf=-16
CC1OC(OC2C(OC3C(O[C@H]4CC[C@]5(C)C6C=C[C@]78OC[C@@]9(CC[C@@H](C)[C@H](C)C97)[C@H](O)C[C@@]8(C)[C@]6(C)CC[C@H]5C4(C)C)OC(C)C(O)C3O)OC(CO)C(O)C2O)C(O)C(O)C1O (stereo partly specified) | 101* | x | x | x | -3.9* | 35 | i
C#CC(=O)N(c1cc(OC)ccc1OC)C(C(=O)NC1CCCC1)c1cccs1 (stereo unspecified) | 108* | -9 | 101* | -9 | -5.1* | 33 | + | CHOP inh conf=111*
COc1ccc(NC(=O)/C(Cl)=C(/Cl)S(=O)(=O)Cc2ccc(C)cc2)cn1 | x | x | 22 | x | -5* | 3 | i | CHOP inh conf=118*
Cc1ccccc1OCCC(=O)OCC(=O)Nc1c(F)cccc1F | x | 0 | x | 3 | x | -15 | x
CCCC(=O)N1N=C(c2ccccc2)CC1c1cn(C)c2ccccc12 (stereo unspecified) | 105* | 0 | 11 | 1 | -0.74 | -4 | x | CHOP inh conf=9
Cc1ccc(-c2cc(C(F)F)nc(S(C)(=O)=O)n2)cc1 | -148 | 6 | 22 | -2 | -4.5* | -6 | +
SMILES | CHOP inhibitor | UPR CHOP act | Lmaj promast | UPR XBP1 act | Dynein cargo inh | T cruzi repl | Dynein inh conf | others
N#Cc1ccc(-c2cccnc2)nc1SCC(=O)c1ccccc1 | -19 | 8 | x | 6 | -5.3 | 20 | i
O=C(Nc1ccc(F)cc1)c1nn(-c2ccccc2)c(=O)cc1Cl | -73 | x | 98* | x | -5.4* | 17 | +
COc1ccc(N(C(=O)CCl)C(C(=O)NC2CCCCC2)c2cccnc2)cc1 (stereo unspecified) | -1 | 25 | 98* | -1 | -5.4* | 3 | +
CCCn1nc(-c2ccccc2)c2nc3ccccc3nc21 | 33 | -5 | -3 | -3 | -4.5 | x | i
CCN(CC(=O)NC1CCS(=O)(=O)C1)C(C)C(=O)Nc1ccc(F)cc1 (stereo unspecified) | x | 0 | x | 0 | x | x | x
CCOC(=O)C1CCCN(Cc2ccc(OC)c(OCc3ccccc3)c2)C1 (stereo unspecified) | x | -1 | x | -5 | x | 49 | x
COc1cc(/C=C/C(=O)NC(=O)c2ccccc2O)ccc1OC(C)=O | x | -1 | x | 2 | x | -25 | x
C/C(=N/NC(=O)c1ccc2c(c1)OCO2)c1ccc(Br)s1 | -2 | 4 | -2 | 8 | -0.11 | 12 | x
Cc1nc2c(=O)n(C)c(=O)n(C)c2nc1Cl | 109* | x | 100* | x | -6.2* | -3 | + | CHOP inh conf=118*
COc1ccc(OC)c(CCNC(=O)c2ccccc2NC(=O)C2=C(C)OCCS2)c1 | x | -2 | x | -7 | x | 13 | x
CC[C@H](C)/C=C(C)/C=C/C(=O)Cc1cc(O)c(C)c(O)c1C=O | -21 | 1 | x | -1 | -3.8* | -22 | +
CCOc1ccc(/C=N/N2C(=O)C(CC(=O)Nc3ccc(F)cc3F)SC2=NC)cc1OC (stereo unspecified) | 106* | -2 | 2 | 2 | 1.3 | 7 | x | CHOP inh conf=14
CC(C)(CO)CNC(=O)CCc1nnc(-c2ccc(-c3ccccc3)cc2)o1 | x | 0 | x | -3 | x | -20 | x
BrC(=C\c1ccccc1)/C=N/n1cnnc1 | 106* | x | 100* | x | -3.7* | 50 | + | CHOP inh conf=-22
CC/C(=N/NC(=O)c1ccc(Br)o1)c1ccc(Cl)cc1 | 25 | 1 | -2 | 1 | -0.084 | 16 | x
CN1C(=O)c2ccccc2Sc2ccc(NC(=O)N3CCCC3)cc21 | 23 | -2 | 9 | 1 | 0.7 | -1 | x
Cc1cc(C)c2c(CC(=O)Nc3ccc(Cl)cn3)coc2c1 | 97* | -2 | -7 | 2 | -0.35 | 17 | x | CHOP inh conf=12
CC(NC(=O)c1cc2cc(Br)ccc2oc1=N)c1ccccc1 (stereo unspecified) | x | 9 | x | 4 | x | 3 | x
O=C(CCN1CCN(c2ccccc2)CC1)Nc1ccc(OCc2ccccc2)cc1 | 30 | 0 | 3 | -3 | -0.084 | -19 | x
CCN(CC)c1ccc(N2C(=NC(=O)C3CC3)SC3CS(=O)(=O)CC32)cc1 (stereo unspecified) | x | 2 | x | 0 | x | 1 | x
